Results gathered from unrelated publications.
Each line is one published result; the experiments were not run side by side.

CC[C@H](C)[C@H](NC(=O)[C@H](CO)NC(=O)[C@H](CCCNC(=N)N)NC(C)=O)C(=O)N[C@H]1CSSC[C@@H](C(=O)N[C@H](C(N)=O)[C@@H](C)O)NC(=O)[C@H](CCCNC(=N)N)NC(=O)[C@H](Cc2c[nH]cn2)NC(=O)[C@H](C)NC(=O)CNC(=O)[C@H](Cc2c[nH]c3ccccc23)NC(=O)[C@H](CC(=O)O)NC(=O)[C@H](CCC(N)=O)NC(=O)[C@H](Cc2cn(C)c3ccccc23)NC(=O)[C@H](C(C)C)NC1=O — thermodynamic solubility (absorbance; water): > 500 µM
CCn1c(=O)c(-c2cc(NC(=O)Nc3ccccc3)c(F)cc2Br)cc2cnc(NC)cc21 — Tmax (beagle dog, plasma; oral, 5 mg/kg, single dose): 2.25 h
CCCC(CCC)C(=O)OCC1(CO)C/C(=C\c2ccc(C(F)(F)F)cc2)C(=O)O1 (stereo not drawn) — MTD (general toxicity; nude mouse; intraperitoneal): 12 mg/kg/day
C=C1C[C@H](O)[C@H](Br)C(C)(C)[C@@]12CCC(C)=C(Cl)C2 — MTD (general toxicity; female CD-1 mouse; intraperitoneal, single dose): 65 mg/kg
CC[C@H](C)[C@H](NC(=O)[C@H](Cc1ccccc1)NC(=O)[C@H](Cc1ccc(O)cc1)NC(=O)[C@@H]1CCCN1C(=O)[C@H](N)CCCCN)C(=O)N1CCC[C@H]1C(=O)N[C@@H](CC(C)C)C(=O)NCC(=O)N[C@H](CCCCN)C(=O)NCC(=O)N[C@@H](CCC(=O)O)C(=O)N[C@H](C(=O)N[C@@H](CC(N)=O)C(=O)N[C@@H](CC(C)C)[C@@H](O)CC(=O)N[C@H](C(=O)N[C@@H](C)C(=O)N[C@@H](CCC(=O)O)C(=O)N1CCC[C@@H]1C(=O)N[C@@H](CCCCNC(=O)CCC(=O)O[C@H]1CC[C@@]2(C)C(=CC[C@H]3[C@@H]4CC[C@H]([C@H](C)CCCC(C)C)[C@@]4(C)CC[C@@H]32)C1)C(N)=O)C(C)C)C(C)C — thermodynamic solubility (aqueous buffer; pH 6.5): 0.951 mg/mL
CC[C@@H]1CN(C(=O)NCC(F)(F)F)C[C@@H]1c1cnc2cnc3[nH]ccc3n12 — MRT(0-inf) (beagle dog, plasma; oral, 1 mg/kg, single dose): 11.6 h
O=C(NCCN1CCCC1)c1cc(-c2ccc(CN3CCOCC3)cc2)nc2ccc(F)cc12 — Tmax (male beagle dog, blood; oral, 3 mg/kg): 4 h
CC(C)S(=O)(=O)c1ccc(S(=O)(=O)N2CCC[C@@H](C(=O)N3CCC(F)(F)CC3)C2)cc1 — MTD (general toxicity; mouse; oral): 10 mg/kg
CC[C@H](C)[C@H](NC(=O)[C@H](Cc1ccccc1)NC(=O)[C@@H](CCCCN)NC(=O)[C@@H]1CCCN1C(=O)[C@@H](N)Cc1ccc(O)cc1)C(=O)N1CCC[C@H]1C(=O)N[C@@H](CC(C)C)C(=O)NCC(=O)N[C@H](CCCCN)C(=O)NCC(=O)N[C@@H](CCC(=O)O)C(=O)N[C@H](C(=O)N[C@@H](CC(N)=O)C(=O)N[C@@H](CC(C)C)[C@@H](O)CC(=O)N[C@H](C(=O)N[C@@H](C)C(=O)N[C@@H](CCC(=O)O)C(=O)N1CCC[C@@H]1C(=O)N[C@@H](CCCCNC(=O)CCC(=O)O[C@H]1CC[C@@]2(C)C(=CC[C@H]3[C@@H]4CC[C@H]([C@H](C)CCCC(C)C)[C@@]4(C)CC[C@@H]32)C1)C(N)=O)C(C)C)C(C)C — thermodynamic solubility (aqueous buffer; pH 6.5): > 3 mg/mL
Cn1nc(C(F)(F)F)cc1-c1ccc(OCc2ccc(Cl)cc2)c(-c2cc(C(F)(F)F)cc(C(F)(F)F)c2)c1O — MTD (general toxicity; CD-1 mouse; oral): 240 mg/kg/day
CC[C@H](C)[C@H](NC(=O)[C@H](Cc1ccccc1)NC(=O)[C@H](Cc1ccc(O)cc1)NC(=O)[C@@H]1CCCN1C(=O)[C@@H](N)Cc1ccc(O)cc1)C(=O)N1CCC[C@H]1C(=O)N[C@@H](CC(C)C)C(=O)NCC(=O)N[C@H](CCCCN)C(=O)NCC(=O)N[C@@H](CCC(=O)O)C(=O)N[C@H](C(=O)N[C@@H](CC(N)=O)C(=O)N[C@@H](CC(C)C)[C@@H](O)CC(=O)N[C@H](C(=O)N[C@@H](C)C(=O)N[C@@H](CCC(=O)O)C(=O)N1CCC[C@@H]1C(=O)N[C@@H](CCCCNC(=O)CCC(=O)O[C@H]1CC[C@@]2(C)C(=CC[C@H]3[C@@H]4CC[C@H]([C@H](C)CCCC(C)C)[C@@]4(C)CC[C@@H]32)C1)C(N)=O)C(C)C)C(C)C — thermodynamic solubility (aqueous buffer; pH 6.5): 0.011 mg/mL
C[C@]12CCCN1CC1=NNC(=O)c3cc(F)cc4[nH]c2c1c34 — unbound tissue/plasma ratio (male Sprague-Dawley rat, brain; intravenous, 1 mg/kg): 0.134
Cc1cc(Nc2ccc(S(F)(F)(F)(F)F)cc2)n2nc(C(C)(F)F)nc2n1 — MTD (general toxicity; mouse; oral, multiple doses): > 200 mg/kg
CC[C@H](C)[C@H](NC(=O)[C@H](Cc1ccccc1)NC(=O)[C@H](Cc1ccc(O)cc1)NC(=O)[C@@H]1CCCN1C(=O)[C@@H](N)Cc1ccc(O)cc1)C(=O)N1CCC[C@H]1C(=O)N[C@@H](CC(C)C)C(=O)NCC(=O)NCC(=O)N[C@H](CCCCN)C(=O)N[C@@H](CCC(=O)O)C(=O)N[C@H](C(=O)N[C@@H](CC(N)=O)C(=O)N[C@@H](CC(C)C)[C@@H](O)CC(=O)N[C@H](C(=O)N[C@@H](C)C(=O)N[C@@H](CCC(=O)O)C(=O)N1CCC[C@@H]1C(=O)N[C@@H](CCCCNC(=O)CCC(=O)O[C@H]1CC[C@@]2(C)C(=CC[C@H]3[C@@H]4CC[C@H]([C@H](C)CCCC(C)C)[C@@]4(C)CC[C@@H]32)C1)C(N)=O)C(C)C)C(C)C — thermodynamic solubility (aqueous buffer; pH 6.5): < 0.001 mg/mL
N#C[C@@]1(c2ccc3c(N)ncnn23)O[C@H](CO)[C@@H](O)[C@H]1O — MRT(0-inf) (dog, plasma; intravenous, 2 mg/kg): 3.93 h
